ChEMBL document CHEMBL1287712, “Synthetic analogs of indole-containing natural products as inhibitors of sortase A and isocitrate lyase” (Bioorg Med Chem Lett, 2010)
≈ marks a conversion by molar mass, not a printed value. Where “and” joins values, the source holds several entries; their conditions need not be identical. Equal values may be shown once.

Each molecule was assayed on Bacillus subtilis (assay: Antimicrobial activity against Bacillus subtilis ATCC 6633). Conditions: not given.
Format: functional
How it was run: (§1)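 MIC by two-fold serial broth dilution in microtiter format. MIC taken as the lowest concentration giving complete growth inhibition relative to the negative control.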

Compound	MIC [µg/mL]
c1ccc(C2=NCCc3c2[nH]c2ccccc32)cc1	> 200
Cc1[nH]c2ccccc2c1C(=O)C(=O)Nc1ccccc1	> 200
O=C(Nc1ccccc1)C(=O)c1c[nH]c2ccccc12	> 200
COc1ccc2[nH]c3c(c2c1)CCNC3c1ccccc1 (centres undefined)	> 200
COc1ccc2[nH]c3c(c2c1)CCN=C3c1ccccc1	> 200
O=C(O)C(=O)c1c[nH]c2ccccc12	> 200
Cc1[nH]c2ccccc2c1C(=O)C(=O)O	> 200
COc1ccc(C2NCCc3c2[nH]c2ccccc32)cc1 (centres undefined)	6.25 (≈ 22.5 µM)
c1ccc2cc(C3NCCc4c3[nH]c3ccccc43)ccc2c1 (centres undefined)	6.25 (≈ 20.9 µM)
CC1(C)S[C@@H]2[C@H](NC(=O)[C@H](N)c3ccccc3)C(=O)N2[C@H]1C(=O)O [AMPICILLIN]	0.78 (≈ 2.23 µM)
COc1cccc(C2NCCc3c2[nH]c2ccccc32)c1 (centres undefined)	12.5 (≈ 44.9 µM)
Oc1ccc2[nH]c3c(c2c1)CCNC3c1ccccc1 (centres undefined)	100 (≈ 378 µM)

Each molecule was assayed on Escherichia coli (assay: Antimicrobial activity against Escherichia coli ATCC 25922). Conditions: not given.
Format: functional
How it was run: as §1

Compound	MIC [µg/mL]
c1ccc(C2=NCCc3c2[nH]c2ccccc32)cc1	> 200
Cc1[nH]c2ccccc2c1C(=O)C(=O)Nc1ccccc1	> 200
O=C(Nc1ccccc1)C(=O)c1c[nH]c2ccccc12	> 200
COc1ccc2[nH]c3c(c2c1)CCNC3c1ccccc1 (centres undefined)	> 200
COc1ccc2[nH]c3c(c2c1)CCN=C3c1ccccc1	> 200
O=C(O)C(=O)c1c[nH]c2ccccc12	> 200
Cc1[nH]c2ccccc2c1C(=O)C(=O)O	> 200
COc1ccc(C2NCCc3c2[nH]c2ccccc32)cc1 (centres undefined)	50 (≈ 180 µM)
c1ccc2cc(C3NCCc4c3[nH]c3ccccc43)ccc2c1 (centres undefined)	50 (≈ 168 µM)
CC1(C)S[C@@H]2[C@H](NC(=O)[C@H](N)c3ccccc3)C(=O)N2[C@H]1C(=O)O [AMPICILLIN]	50 (≈ 143 µM)
COc1cccc(C2NCCc3c2[nH]c2ccccc32)c1 (centres undefined)	50 (≈ 180 µM)
Oc1ccc2[nH]c3c(c2c1)CCNC3c1ccccc1 (centres undefined)	> 200

What follows are molecules tested against T1, Sortase A (Staphylococcus aureus, UniProt Q9S446) (assay: Inhibition of Staphylococcus aureus Sortase A). Conditions: not given.
T1 sequence (Q9S446 whole entry): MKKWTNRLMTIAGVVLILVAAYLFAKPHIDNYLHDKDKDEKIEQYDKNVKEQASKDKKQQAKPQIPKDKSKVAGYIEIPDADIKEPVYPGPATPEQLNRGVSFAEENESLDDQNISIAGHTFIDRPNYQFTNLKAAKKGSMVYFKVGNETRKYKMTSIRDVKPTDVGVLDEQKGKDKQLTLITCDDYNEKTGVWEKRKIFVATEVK

Compound	IC50
c1ccc(C2NCCc3c2[nH]c2ccccc32)cc1 (centres undefined)	> 403 µM
c1ccc(C2=NCCc3c2[nH]c2ccccc32)cc1	97.4 µM and 97 µM
O=C(CO)c1c[nH]c2ccc(O)cc12 [HYRTIOSIN A]	> 523 µM
O=C(C(=O)c1c[nH]c2ccc(O)cc12)c1c[nH]c2ccc(O)cc12 [HYRTIOSIN B]	> 312 µM
Cc1[nH]c2ccccc2c1C(=O)C(=O)Nc1ccccc1	61.1 µM and 61 µM
O=C(Nc1ccccc1)C(=O)c1c[nH]c2ccccc12	174 µM
COc1ccc2[nH]c3c(c2c1)CCNC3C(=O)O (centres undefined)	> 406 µM
COc1ccc2[nH]c3c(c2c1)CCNC3c1ccccc1 (centres undefined)	115 µM
COc1ccc2[nH]c3c(c2c1)CCN=C3c1ccccc1	25.3 µM and 25 µM
NCCc1c[nH]c2ccc(O)cc12 [SEROTONIN]	> 567 µM
O=Cc1c[nH]c2ccc(O)cc12	> 621 µM
O=C(O)C1NCCc2c1[nH]c1ccccc21 (centres undefined)	> 462 µM
COC(=O)c1c[nH]c2ccc(O)cc12	> 523 µM
O=C(Nc1ccccc1)C(=O)c1c[nH]c2ccc(O)cc12	> 357 µM
O=C(O)C(=O)c1c[nH]c2ccccc12	68.7 µM and 69 µM
COc1ccc2[nH]cc(C(=O)C(=O)Nc3ccccc3)c2c1	> 340 µM
Cc1[nH]c2ccccc2c1C(=O)C(=O)O	133 µM
CCCCCC1NCCc2c1[nH]c1ccccc21 (centres undefined)	> 413 µM
COc1ccc(C2NCCc3c2[nH]c2ccccc32)cc1 (centres undefined)	> 359 µM
c1ccc2cc(C3NCCc4c3[nH]c3ccccc43)ccc2c1 (centres undefined)	> 335 µM
CCCCCC1NCCc2c1[nH]c1ccc(OC)cc21 (centres undefined)	> 367 µM
COc1cccc(C2NCCc3c2[nH]c2ccccc32)c1 (centres undefined)	> 359 µM
O=C(O)C1NCCc2c1[nH]c1ccc(O)cc21 (centres undefined)	> 431 µM
O=C(O)C(=O)c1c[nH]c2ccc(O)cc12	> 487 µM
COc1ccc2[nH]cc(C(=O)C(=O)O)c2c1	> 456 µM
O=C(O)C1=NCCc2c1[nH]c1ccc(O)cc21	291 µM and 290 µM
O=C1NCCc2c1[nH]c1ccc(O)cc21	> 495 µM
Oc1ccc2[nH]c3c(c2c1)CCNC3c1ccccc1 (centres undefined)	106 µM

The molecules below were run on Staphylococcus aureus (assay: Antimicrobial activity against Staphylococcus aureus ATCC 6538p). Conditions: not given.
Format: functional
How it was run: as §1

Compound	MIC [µg/mL]
c1ccc(C2=NCCc3c2[nH]c2ccccc32)cc1	> 200
Cc1[nH]c2ccccc2c1C(=O)C(=O)Nc1ccccc1	> 200
O=C(Nc1ccccc1)C(=O)c1c[nH]c2ccccc12	> 200
COc1ccc2[nH]c3c(c2c1)CCNC3c1ccccc1 (centres undefined)	> 200
COc1ccc2[nH]c3c(c2c1)CCN=C3c1ccccc1	> 200
O=C(O)C(=O)c1c[nH]c2ccccc12	> 200
Cc1[nH]c2ccccc2c1C(=O)C(=O)O	> 200
COc1ccc(C2NCCc3c2[nH]c2ccccc32)cc1 (centres undefined)	12.5 (≈ 44.9 µM)
c1ccc2cc(C3NCCc4c3[nH]c3ccccc43)ccc2c1 (centres undefined)	12.5 (≈ 41.9 µM)
CC1(C)S[C@@H]2[C@H](NC(=O)[C@H](N)c3ccccc3)C(=O)N2[C@H]1C(=O)O [AMPICILLIN]	1.56 (≈ 4.46 µM)
COc1cccc(C2NCCc3c2[nH]c2ccccc32)c1 (centres undefined)	6.25 (≈ 22.5 µM)
Oc1ccc2[nH]c3c(c2c1)CCNC3c1ccccc1 (centres undefined)	100 (≈ 378 µM)

These molecules were tested on Salmonella typhimurium (assay: Antimicrobial activity against Salmonella Typhimurium ATCC 14028). Conditions: Salmonella enterica.
Format: functional, Salmonella enterica subsp. enterica serovar Typhimurium
How it was run: as §1

Compound	MIC [µg/mL]
c1ccc(C2=NCCc3c2[nH]c2ccccc32)cc1	> 200
Cc1[nH]c2ccccc2c1C(=O)C(=O)Nc1ccccc1	> 200
O=C(Nc1ccccc1)C(=O)c1c[nH]c2ccccc12	> 200
COc1ccc2[nH]c3c(c2c1)CCNC3c1ccccc1 (centres undefined)	> 200
COc1ccc2[nH]c3c(c2c1)CCN=C3c1ccccc1	> 200
O=C(O)C(=O)c1c[nH]c2ccccc12	> 200
Cc1[nH]c2ccccc2c1C(=O)C(=O)O	> 200
COc1ccc(C2NCCc3c2[nH]c2ccccc32)cc1 (centres undefined)	6.25 (≈ 22.5 µM)
c1ccc2cc(C3NCCc4c3[nH]c3ccccc43)ccc2c1 (centres undefined)	12.5 (≈ 41.9 µM)
CC1(C)S[C@@H]2[C@H](NC(=O)[C@H](N)c3ccccc3)C(=O)N2[C@H]1C(=O)O [AMPICILLIN]	1.56 (≈ 4.46 µM)
COc1cccc(C2NCCc3c2[nH]c2ccccc32)c1 (centres undefined)	12.5 (≈ 44.9 µM)
Oc1ccc2[nH]c3c(c2c1)CCNC3c1ccccc1 (centres undefined)	100 (≈ 378 µM)

What follows are molecules tested against Isocitrate lyase (Candida albicans, UniProt Q9P8Q7) (assay: Inhibition of Candida albicans isocitrate lyase). Conditions: not given.
Chain of Isocitrate lyase (Q9P8Q7 whole entry): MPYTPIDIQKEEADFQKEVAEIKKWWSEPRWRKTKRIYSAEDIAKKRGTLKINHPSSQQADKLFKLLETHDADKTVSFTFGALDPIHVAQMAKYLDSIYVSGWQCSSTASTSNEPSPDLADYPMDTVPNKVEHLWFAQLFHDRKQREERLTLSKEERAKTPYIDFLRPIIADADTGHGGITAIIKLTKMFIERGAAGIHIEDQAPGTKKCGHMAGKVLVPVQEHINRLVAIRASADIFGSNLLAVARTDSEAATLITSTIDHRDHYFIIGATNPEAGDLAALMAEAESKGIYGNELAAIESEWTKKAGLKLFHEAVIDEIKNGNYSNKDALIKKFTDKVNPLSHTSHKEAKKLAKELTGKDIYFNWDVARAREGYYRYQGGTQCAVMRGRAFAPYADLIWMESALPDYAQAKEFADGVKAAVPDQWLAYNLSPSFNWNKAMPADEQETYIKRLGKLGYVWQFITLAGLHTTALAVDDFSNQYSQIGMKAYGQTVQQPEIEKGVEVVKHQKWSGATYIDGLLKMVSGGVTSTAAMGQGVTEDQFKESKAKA

Compound	IC50
c1ccc(C2NCCc3c2[nH]c2ccccc32)cc1 (centres undefined)	> 403 µM
c1ccc(C2=NCCc3c2[nH]c2ccccc32)cc1	> 406 µM
O=C(C(=O)c1c[nH]c2ccc(O)cc12)c1c[nH]c2ccc(O)cc12 [HYRTIOSIN B]	90.5 µM
Cc1[nH]c2ccccc2c1C(=O)C(=O)Nc1ccccc1	> 359 µM
O=C(Nc1ccccc1)C(=O)c1c[nH]c2ccccc12	> 378 µM
COc1ccc2[nH]c3c(c2c1)CCNC3C(=O)O (centres undefined)	> 406 µM
COc1ccc2[nH]c3c(c2c1)CCNC3c1ccccc1 (centres undefined)	> 359 µM
COc1ccc2[nH]c3c(c2c1)CCN=C3c1ccccc1	> 362 µM
O=C(O)C1NCCc2c1[nH]c1ccccc21 (centres undefined)	> 462 µM
COC(=O)c1c[nH]c2ccc(O)cc12	> 523 µM
O=C(Nc1ccccc1)C(=O)c1c[nH]c2ccc(O)cc12	> 357 µM
O=C(O)C(=O)c1c[nH]c2ccccc12	> 529 µM
COc1ccc2[nH]cc(C(=O)C(=O)Nc3ccccc3)c2c1	> 340 µM
Cc1[nH]c2ccccc2c1C(=O)C(=O)O	> 492 µM
CCCCCC1NCCc2c1[nH]c1ccccc21 (centres undefined)	> 413 µM
COc1ccc(C2NCCc3c2[nH]c2ccccc32)cc1 (centres undefined)	180 µM
c1ccc2cc(C3NCCc4c3[nH]c3ccccc43)ccc2c1 (centres undefined)	137 µM
CCCCCC1NCCc2c1[nH]c1ccc(OC)cc21 (centres undefined)	> 367 µM
COc1cccc(C2NCCc3c2[nH]c2ccccc32)c1 (centres undefined)	75 µM and 75.4 µM
O=C(O)C1NCCc2c1[nH]c1ccc(O)cc21 (centres undefined)	> 431 µM
O=C(O)C(=O)c1c[nH]c2ccc(O)cc12	> 487 µM
COc1ccc2[nH]cc(C(=O)C(=O)O)c2c1	> 456 µM
O=C1NCCc2c1[nH]c1ccc(O)cc21	> 495 µM
Oc1ccc2[nH]c3c(c2c1)CCNC3c1ccccc1 (centres undefined)	> 378 µM

The molecules below were run on Micrococcus luteus (assay: Antimicrobial activity against Micrococcus luteus IFC 12708). Conditions: not given.
Format: functional
How it was run: as §1

Compound	MIC [µg/mL]
c1ccc(C2=NCCc3c2[nH]c2ccccc32)cc1	> 200
Cc1[nH]c2ccccc2c1C(=O)C(=O)Nc1ccccc1	> 200
O=C(Nc1ccccc1)C(=O)c1c[nH]c2ccccc12	> 200
COc1ccc2[nH]c3c(c2c1)CCNC3c1ccccc1 (centres undefined)	> 200
COc1ccc2[nH]c3c(c2c1)CCN=C3c1ccccc1	> 200
O=C(O)C(=O)c1c[nH]c2ccccc12	> 200
Cc1[nH]c2ccccc2c1C(=O)C(=O)O	> 200
COc1ccc(C2NCCc3c2[nH]c2ccccc32)cc1 (centres undefined)	6.25 (≈ 22.5 µM)
c1ccc2cc(C3NCCc4c3[nH]c3ccccc43)ccc2c1 (centres undefined)	12.5 (≈ 41.9 µM)
CC1(C)S[C@@H]2[C@H](NC(=O)[C@H](N)c3ccccc3)C(=O)N2[C@H]1C(=O)O [AMPICILLIN]	0.78 (≈ 2.23 µM)
COc1cccc(C2NCCc3c2[nH]c2ccccc32)c1 (centres undefined)	12.5 (≈ 44.9 µM)
Oc1ccc2[nH]c3c(c2c1)CCNC3c1ccccc1 (centres undefined)	100 (≈ 378 µM)

Each molecule was assayed on Proteus vulgaris (assay: Antimicrobial activity against Proteus vulgaris ATCC 3851). Conditions: not given.
Format: functional
How it was run: as §1

Compound	MIC [µg/mL]
c1ccc(C2=NCCc3c2[nH]c2ccccc32)cc1	> 200
Cc1[nH]c2ccccc2c1C(=O)C(=O)Nc1ccccc1	> 200
O=C(Nc1ccccc1)C(=O)c1c[nH]c2ccccc12	> 200
COc1ccc2[nH]c3c(c2c1)CCNC3c1ccccc1 (centres undefined)	> 200
COc1ccc2[nH]c3c(c2c1)CCN=C3c1ccccc1	> 200
O=C(O)C(=O)c1c[nH]c2ccccc12	> 200
Cc1[nH]c2ccccc2c1C(=O)C(=O)O	> 200
COc1ccc(C2NCCc3c2[nH]c2ccccc32)cc1 (centres undefined)	6.25 (≈ 22.5 µM)
c1ccc2cc(C3NCCc4c3[nH]c3ccccc43)ccc2c1 (centres undefined)	6.25 (≈ 20.9 µM)
CC1(C)S[C@@H]2[C@H](NC(=O)[C@H](N)c3ccccc3)C(=O)N2[C@H]1C(=O)O [AMPICILLIN]	0.78 (≈ 2.23 µM)
COc1cccc(C2NCCc3c2[nH]c2ccccc32)c1 (centres undefined)	12.5 (≈ 44.9 µM)
Oc1ccc2[nH]c3c(c2c1)CCNC3c1ccccc1 (centres undefined)	100 (≈ 378 µM)
